B1: tRNA (parent)
chain: GUUCCGUUGGCGUAAUGGUAACGCGUCUCCCUCCUAAGGAGAAGACUGCGGGUUCGAGUCCCGUACGGAACG

The values below come from the RNAGym collection of RNA variant scans (doi:10.1126/science.aae0568).

This sample holds only a part of the variants without activity. Where only a bound is given, the exact number is not on record here.

The variants in the data set derive from B1. In words: yeast fitness relative to wild type (ratio to wild type); higher = fitter; tRNA-Arg(CCU), competitive growth, 37 C, YPD. The procedure, abridged: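 Genotype frequency changes were the basis for Darwinian fitness relative to wild type. The frequencies came from 100-nucleotide paired-end sequencing of gene amplicons from the start population and each end population of pooled yeast strains with tRNA-Arg(CCU) gene variants at the native locus. Competition ran in YPD at 37°C for 24 hours in six replicates, genotypes needed ≥ 100 starting reads, and estimates < 0.5 were set to 0.5.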
Regarding GUUCCGUUGGCGCAAUGGUAACGCGUCUCCUUCCUAAGGAGAACACUGCGGGUUCGAGUCCCGUACGGAACG, the yeast fitness came out at 0.844.
As for GUUCCGUUGGCGCAAUGGUAACGCGUCUCCCUCCUAAGGAGAAGACUGCGGGUUCGAGUCCCGUACGGACCG, the figure is 1.09; as for GUUCCGUUGGCGCAAUGGUAAACCGUCUCCCUCUUGAGGUGAAGACUGCGGGUUCGAGUCCCGUACGGAACG, at most 0.5.
As to GUUCCGUUGGCGCAAUGGUAACGCGUCUCCCUCCUAUGGAGAAGACUGGGGGUUCGAGUCCCGUACGGAACG, the yeast fitness was at most 0.5.
On to GUUCCGUUGGCGCAAUGGUAACGCGUCUCCAUCCUAAGGAGAAGAUUGCGGGUUCGAGUCCCGUACGGACCG, for which the yeast fitness is at most 0.5.
Take GUUCCGUUGGCGCAAUGGUAACGCGUCUUCCUCCUAAGGAGAAGACUGCGGGUUUGAGUCCCGUACGGAACG: the yeast fitness is at most 0.5.
With GUUCCGUUGGCGCAAUGGUAACGCGUCUCCCUCCUAAGGAGAGGACUGCGGGAUCGAGUCCCGUACGGAACG, the yeast fitness was at most 0.5.
As for GUUCCGUUGGCGCAAUGGUAAUGCGUCUCCCUCCUAAGGAGAAGCCUCCGGGUUCGAGUCCCGUACGGAACG, the yeast fitness is at most 0.5.
As to GUUCCGUUGGCGCAAUGGUAACGCGUCUCAAUCCUAAGGAGAAGACUGCGGGUUCGAGUCCCGUACGGAACG, the yeast fitness was determined as 0.532.
For GUUCCGUUGGCGCAAUGGUAACGCGUUUCCCUCCUAAGGAGAAGACUGCGGGUUCGAGUCCCGUACGGAACG, the yeast fitness was found to be 0.878.
As for GUUCCGUUGGCGCAAUGGUAACGCGUCUCCCUCCUAAGGAGAAGAGUGCGGGUUCGAGUCCCGUACGGAACG, the figure is 0.97.
As for GUUCCGUUGGCGCAAUAGUAAAGCAUCUCCCUCCUAAGGAGAAGACUGCGGGUUCGAGUCCCGUACGGAACG, the figure is at most 0.5; as for GUUCCGUUGGCGCAAUGGUAACGCGUCUCCCUCCUAAGGAGAAGACUGCGGGUUCGAGUCCCGUGCGGACCG, 0.744.
As for GUUCCGUUGGCGCAAUGGUAACGCGUCUCCCUCCUAAGGCGAAGACUGCGGGUUCGAGUCCCGUACGGAACG, the figure is 0.882.
As to GUUCCGUUGGCGCAAUGGUAACGCGUCUGCCUCCUGAGGAAAAGACUGCGGGUUCGAGUCCCGUACGGAACG, the yeast fitness is at most 0.5.
On to GUUCCGUUGGCGCAAUGGUAACGCGUCUCCCUCCUAAGGAGAGGACUGCCGGUUCGAGUCCCGUACAGAACG, for which the yeast fitness is at most 0.5.
As to GUUCCGUUGGCGCAAUGGUAACGCGUCUACCUCCUAAGGAGAAGACUGCGGGUUCGAGUCCCGUACGGCACG, the yeast fitness was 0.576.
Turning to GUUCCGUUGGCGCAAUGGUAACGCGUCUCCCUCCUAAGGAGAAGACUGCGGGUUAGAGUCCCGUACGGAACG, the yeast fitness turned out to be 0.611.
For GUUCCGUUGGCGCAAUGGUAACGCGUCUCCCUGCUAAGGGGAAGACUGCGGGUUCGAGACCCGUACGGAACG, the yeast fitness is at most 0.5.
Take GUUCCGUUGGCGCAAUGGUAACGCGUCUCCCUCCUAAGGAGAUGACUGCGGGUUCGAGUCCCGUACGGAGCG: the yeast fitness was determined as 0.966.
As to GUUCCGUUGGCGCAAUGGUAACGCGUCUGCCUCCUAAGGAGAAGACUGCGGGUUCGAGUCCCGUUCGGAUCG, the yeast fitness came out at 0.588.
As for GUUCCGUUGGCGCAAUGGUAACGCGUAUCCCUCCUAAGGAGAAGACUGCGGGUUCGAGUCACGUACGGAACG, the figure is at most 0.5; as for GUUCCGUUGGCGCAAUGGUAACGCGUCUCCCUCCUAAGGAGAUGAGUGCGGGUUCGAGUCCCGUACGGAACG, at most 0.5; as for GUUCCGUUGGCGCAAUGGUAACGCGUCUCCCUCCUGAGGAGAAGAAUGAGGGUUCGAGUCCCGUACGGAACG, at most 0.5.
Then GUUCCGUUGGCGCAAUGGUAACGCGUCUCCCUUCUAAGGAGAAGGCUGCAGGUUCGAGUCCCGUAAGGAUCG, with at most 0.5.
Regarding GUUCCGUUGGCGCAAUGGUAAUGCGUCUCUCUCCUAAGGAGAAGACUGCGGGUUCGAGUCCCGUACGGAACG, the yeast fitness was at most 0.5.
As for GUUCCGUUGGCGCAAUGGUAACGCGUGUCCCUCCUAAGGAGAAGACUGCGGGUUCGAGUCCCCUACGGAACG, the figure is 0.548; as for GUUCCGUUGGCGCAAUGGUAACGCGUCUCCCUCCUAAGGAGUAGACUGCGGGUCCGAGUCCCGUCCGGAACG, at most 0.5.
As for GUUCCGUUGGCGCAAUGGUAACGUGUCUCCCUCUUAAGGAGAAGACUGCGGGUUCGAGUCCCGUACGGAACG, the figure is at most 0.5; as for GUUCCGUUGGCGCAAUGGUAACGUGUCUCCCUCGUAAGGAGAAGACUGCGGGUUCGAGUCCCGUACGGAACG, 0.556; as for GUUCCGUUGGCGCAAUGGUAAUGCGUCUCCCUCCUAAGGAGAAGUCUGCGGGUUCGAGUCCCGUACGGAACG, 0.713.
Then GUUCCGUUGGCGCAAUGGUAACGCGUCUCCCUCCUAAGGAGAAGACUGGGGGUUCGAGUCGCGUACGGAACG, with at most 0.5; and GUUCCGUUGGCGCAAUGGUAACGCGUCUCCCUCCUAAGGAGAAGACUGCGGGUUCGAGUCCCGUAUGGAACG, with 0.932; and GUUCCGUUGGCGCAAUGGUAACGUGUCUCCCUCCUAAGGAAAAGACUGCGGGUUCGAGUCCAGUACGGAACG, with at most 0.5.
In the case of GUUCCGUUGGCGCAAUGGUAACGCGUCUCGCUCCUAUGGAGAAGACCGCGGGUUCGAGUCCCGUACGGAGCG, the yeast fitness was at most 0.5.
As for GUUCCGUUGGCGCAAUGGUAACGCGUCUCCAUCCUAAGGAGAAGACUGGGGGUUCGAGUCGCGUACGGAACG, the figure is at most 0.5; as for GUUCCGUUGGCGCAAUGGUAACGCGUCUCCCUCCUAAGGAGAAGACUGCGGGUUCGGGUCCCGUACGGAACG, 0.919; as for GUUCCGUUGGCGCAAUGGUAAGGCGUCUCCCUCCUUAGGAGAAGACUGCGGGUUCGAGUCCUGUAUGGCACG, at most 0.5.
